Data published in ChEMBL document CHEMBL1153242, “Novel spiropiperidine-based stearoyl-CoA desaturase-1 inhibitors: Identification of 1'-{6-[5-(pyridin-3-ylmethyl)-1,3,4-oxadiazol-2-yl]pyridazin-3-yl}-5-(trifluoromethyl)-3,4-dihydrospiro[chromene-2,4'-piperidine]” (Bioorg Med Chem Lett, 2010).

Columns and labels:
Stearoyl-CoA desaturase [1] = biological target: T1, Stearoyl-CoA desaturase (Homo sapiens, UniProt O00767); experiment: Inhibition of human SCD1 expressed in human 293A cells assessed as conversion of [14C]stearate to [14C]oleate; format: cell-based
T1 sequence (O00767 whole entry): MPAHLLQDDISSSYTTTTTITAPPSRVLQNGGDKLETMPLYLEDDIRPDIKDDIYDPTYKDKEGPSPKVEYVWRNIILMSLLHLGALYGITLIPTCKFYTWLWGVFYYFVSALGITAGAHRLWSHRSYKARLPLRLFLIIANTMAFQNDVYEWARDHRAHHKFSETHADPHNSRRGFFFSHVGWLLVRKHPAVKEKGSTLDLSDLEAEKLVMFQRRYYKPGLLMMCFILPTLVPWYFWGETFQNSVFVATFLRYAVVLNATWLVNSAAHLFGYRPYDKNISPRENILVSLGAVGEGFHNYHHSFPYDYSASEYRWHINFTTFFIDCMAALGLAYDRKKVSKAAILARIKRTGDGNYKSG

[2] = biological target: Stearoyl-CoA desaturase (Homo sapiens) (UniProt O00767); experiment: Inhibition of SCD1 in human 293A cells S9 microsomal fraction assessed as conversion of [14C]stearate to [14C]oleate after 60 mins
[3] = biological target: Stearoyl-CoA desaturase 1 (Mus musculus) (UniProt P13516); experiment: Inhibition of SCD1 in mouse liver assessed as conversion of [14C]stearate to [14C]oleate after 60 mins in S9 microsomal fraction
Mus musculus [4] = experiment: In vivo inhibition of SCD1 in db/db mouse liver assessed as conversion of [14C]stearate to [14C]oleate administered through oral gavage; format: functional; conditions: read-out: ID50 (the source's name)
Mus musculus [5] = experiment: In vivo inhibition of SCD1 in non-fat diet-induced oral dosed C57BL/6J mouse liver assessed as conversion of ratio of [14C]oleate to [14C]stearate after 2 to 3 hrs; format: functional; conditions: read-out: ID50 (the source's name)
Outline: (§1)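 C57BL/6J mice on a non-fat diet (n = 2) dosed with inhibitor 2 h or 6 h before [14C]stearate. Mice killed 1 h after the [14C]stearate injection and livers removed. ID50 in mg/kg is the arithmetic mean of at least two experiments.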

[6] = (§2) Oral bioavailability in C57BL/6J mouse at 20 mg/kg; format: ADME, organism-based; conditions: C57BL/6J, in vivo
[7] = AUC (0 to8 hrs) in C57BL/6J mouse at 20 mg/kg, po; format: ADME, organism-based; design: time < 8 hr, dose 20 mg/kg, route oral; conditions: plasma
Outline: (§3)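 Oral dose of 20 mg/kg in PG/Tween (4/1), given by intubation tube to C57BL/6J mice (n = 3). Plasma sampled up to 8 h after dosing and compound levels measured by LC/MS. Values are arithmetic means of at least two experiments.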

[8] = Cmax in C57BL/6J mouse at 20 mg/kg, po; format: ADME, organism-based; design: dose 20 mg/kg, route oral; conditions: in vivo; outline: as §3
[9] = Clearance in C57BL/6J mouse at 5 mg/kg, iv; format: ADME, organism-based; design: dose 5 mg/kg, route intravenous; conditions: in vivo
Outline: (§4)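 Single iv dose of 5 mg/kg in DMA/Tween80/saline (10/10/80), injected into the tail vein of C57BL/6J mice (n = 2). Plasma collected up to 8 h after dosing and compound measured by LC/MS. Values are arithmetic means of at least two experiments.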

[10] = Tmax in C57BL/6J mouse at 20 mg/kg, po; format: ADME, organism-based; design: dose 20 mg/kg, route oral; conditions: in vivo; outline: as §3
Mus musculus [11] = experiment: In vivo inhibition of SCD1 in non-fat diet-induced oral dosed C57BL/6J mouse liver assessed as conversion of ratio of [14C]oleate to [14C]stearate after 6 to 7 hrs; format: functional; conditions: read-out: ID50 (the source's name); outline: as §1
[12] = Volume of distribution in C57BL/6J mouse at 5 mg/kg, iv; format: ADME, organism-based; design: dose 5 mg/kg, route intravenous; conditions: in vivo; outline: as §4
[13] = Half life in C57BL/6J mouse at 20 mg/kg, po; format: ADME, organism-based; design: dose 20 mg/kg, route oral; conditions: in vivo; outline: as §3
Mus musculus [14] = species: Mus musculus; experiment: Toxicity in C57BL/6J mouse assessed as occurance of abnormilities in eyes; format: organism-based; conditions: in vivo
Outline: (§5)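 C57BL/6J mice (n = 4) on a non-fat diet received oral doses once daily for 7 days, up to 3 mg/kg. The plasma desaturation index (C18:1/C18:0 ratio) served as the biomarker. Skin and eyes were inspected for abnormalities.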

Mus musculus [15] = experiment: Reduction of desaturation index, ratio of C18:1 N9(cis)oleate to C18:0 streate in serum of low fat diet fed po dosed C57BL/6J mouse administered as single dose for 7 days measured after seventh dose; format: functional; design: scale not given: the % may be the effect or the level left; conditions: in the assay text read “non-fat diet” for “low fat diet”; outline: as §5
Mus musculus [16] = experiment: as §2; format: ADME, organism-based; conditions: in vivo
Mus musculus [17] = species: Mus musculus; experiment: Toxicity in C57BL/6J mouse assessed as occurance of abnormilities in skin; format: organism-based; conditions: in vivo; outline: as §5
Stearoyl-CoA desaturase [18] = biological target: T1, Stearoyl-CoA desaturase; experiment: Inhibition of SCD1 in human 293A cell microsomal fraction assessed as conversion of [14C]stearate to [14C]oleate after 60 mins at 0.4 uM

Structure (SMILES): Cn1nc(Cc2cccnc2)nc1-c1ccc(N2CCC3(CCc4c(cccc4C(F)(F)F)O3)CC2)nn1
- IC50 (Stearoyl-CoA desaturase [1]): 38 nM
- IC50 [2]: 4 nM
- IC50 [3]: 65 nM

Structure (SMILES): O=C(NCC(O)c1ccccc1)c1ccc(N2CCC3(CC2)CC(O)c2c(F)cccc2O3)nn1 (stereo not drawn)
- ED50 (Mus musculus [4]): 7 mg/kg

Structure (SMILES): O=C(NCC(O)c1cccnc1)c1ccc(N2CCC3(CCc4c(cccc4C(F)(F)F)O3)CC2)nn1 (stereo not drawn)
- ED50 (Mus musculus [5]): 0.9 mg/kg
- bioavailability [6]: 67%
- AUC(0-t) at 8 h [7]: 13000 ng·h/mL
- Cmax [8]: 3500 ng/mL
- ED50 (Mus musculus [4]): 0.8 mg/kg
- clearance [9]: 17 mL/min/kg
- Tmax [10]: 1 h
- ED50 (Mus musculus [11]): 2.5 mg/kg
- Vd [12]: 1 L/kg
- half-life [13]: 2 h

Structure (SMILES): O=C(NCC(O)c1ccccc1)c1ccc(N2CCC3(CC2)CC(O)c2cc(F)ccc2O3)nn1 (stereo not drawn)
- IC50 [2]: > 1000 nM

Structure (SMILES): FC(F)(F)c1cccc2c1CCC1(CCN(c3ccc(-c4nnc(Cc5cccnc5)o4)nn3)CC1)O2
- ED50 (Mus musculus [5]): 0.5 mg/kg
- Activity (Mus musculus [14]): Non-toxic
- IC50 (Stearoyl-CoA desaturase [1]): 0.8 nM
- Activity (Mus musculus [15]): 75%
- F (Mus musculus [16]): Not Active
- AUC(0-t) at 8 h [7]: 7800 ng·h/mL
- Cmax [8]: 2600 ng/mL
- Activity (Mus musculus [17]): Non-toxic
- Tmax [10]: 1 h
- ED50 (Mus musculus [11]): 0.8 mg/kg
- IC50 [2]: 0.03 nM
- half-life [13]: 1.4 h
- IC50 [3]: 0.06 nM

Structure (SMILES): O=C(NCC(O)c1ccccc1)c1ccc(N2CCC3(C=Cc4ccccc4O3)CC2)nn1 (stereo not drawn)
- IC50 [2]: 790 nM
- IC50 [3]: 61 nM

Structure (SMILES): FC(F)(F)c1cccc2c1CCC1(CCN(c3ccc(-c4nnc(Cc5cccnc5)[nH]4)nn3)CC1)O2
- IC50 (Stearoyl-CoA desaturase [1]): 4 nM
- IC50 [2]: 0.13 nM
- IC50 [3]: 1 nM

Structure (SMILES): O=C(NCC(O)c1cccnc1)c1ccc(N2CCC3(CCc4c(Cl)cccc4O3)CC2)nn1 (stereo not drawn)
- ED50 (Mus musculus [4]): 3 mg/kg

Structure (SMILES): O=C(NCC(O)c1ccccc1)c1ccc(N2CCC3(CC2)Oc2ccccc2C3=O)nn1 (stereo not drawn)
- IC50 [3]: > 10000 nM

Structure (SMILES): FC(F)(F)c1cccc2c1CCC1(CCN(c3ccc(-c4nnc(CCc5cccnc5)o4)nn3)CC1)O2
- IC50 (Stearoyl-CoA desaturase [1]): 35 nM
- IC50 [2]: 2 nM
- IC50 [3]: 16 nM

Structure (SMILES): O=C(NCC(O)c1cccnc1)c1ccc(N2CCC3(CCc4c(F)ccc(F)c4O3)CC2)nn1 (stereo not drawn)
- ED50 (Mus musculus [4]): 5 mg/kg

Structure (SMILES): Cc1cccc2c1CCC1(CCN(c3ccc(C(=O)NCC(O)c4cccnc4)nn3)CC1)O2 (stereo not drawn)
- ED50 (Mus musculus [4]): 4 mg/kg

Structure (SMILES): FC(F)(F)c1cccc2c1CCC1(CCN(c3ccc(-c4nnc(-c5cccnc5)o4)nn3)CC1)O2
- IC50 [3]: > 10000 nM

Structure (SMILES): O=C(NCC(O)c1cccnc1)c1ccc(N2CCC3(CCc4c(F)cccc4O3)CC2)nn1 (stereo not drawn)
- IC50 (Stearoyl-CoA desaturase [1]): 7 nM
- ED50 (Mus musculus [4]): 2 mg/kg
- IC50 [2]: 12 nM
- IC50 [3]: 6 nM

Structure (SMILES): O=C(NCC(O)c1ccccc1)c1ccc(N2CCC3(CC2)Cc2ccccc2CO3)nn1 (stereo not drawn)
- IC50 (Stearoyl-CoA desaturase [18]): > 400 nM
- IC50 [3]: 76 nM

Structure (SMILES): O=C(NCC(O)c1ccccc1)c1ccc(N2CCC3(CC2)Cc2ccccc2C3=O)nn1 (stereo not drawn)
- IC50 [2]: 2000 nM

Structure (SMILES): O=C(NCC(O)c1ccccc1)c1ccc(N2CCC3(CC2)Oc2ccccc2CC3O)nn1 (stereo not drawn)
- IC50 (Stearoyl-CoA desaturase [1]): 560 nM
- IC50 [2]: 300 nM
- IC50 [3]: 49 nM

Structure (SMILES): COc1cccc2c1C(O)CC1(CCN(c3ccc(C(=O)NCC(O)c4ccccc4)nn3)CC1)O2 (stereo not drawn)
- IC50 [2]: > 1000 nM

Structure (SMILES): O=C(NCC(O)c1ccccc1)c1ccc(N2CCC3(CC2)CC(O)c2ccc(F)cc2O3)nn1 (stereo not drawn)
- ED50 (Mus musculus [4]): 20 mg/kg

Structure (SMILES): O=C(NCC(O)c1ccccc1)c1ccc(N2CCC3(CC2)CC(O)c2ccccc2O3)nn1 (stereo not drawn)
- ED50 (Mus musculus [4]): 15 mg/kg

Structure (SMILES): O=C(NCC(O)c1ccccc1)c1ccc(N2CCC3(CC2)CC(=O)c2ccccc2O3)nn1 (stereo not drawn)
- IC50 (Stearoyl-CoA desaturase [1]): 690 nM
- IC50 [2]: 250 nM
- IC50 [3]: 50 nM

Structure (SMILES): O=C(NCC(O)c1ccccc1)c1ccc(N2CCC3(CC2)Oc2ccccc2CC3=O)nn1 (stereo not drawn)
- IC50 [2]: > 10000 nM
